The text below walks through data of ChEMBL document CHEMBL1136923, “Highly potent, orally available anti-inflammatory broad-spectrum chemokine inhibitors” (J Med Chem, 2009).

In data set [1] the target is C-C chemokine receptor type 2 (Homo sapiens) (UniProt P41597). The experiment in a line: Antagonist activity at CCR2 in human THP1 cells assessed as inhibition of CCL2-induced chemotaxis after 2 hrs by microtiter format trans-well migration assay. In kind it is functional, cell-based. Particulars: THP-1. The essentials: (§1)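 Microtiter trans-well migration assay in Gey's balanced salt solution with 1 mg/mL endotoxin-free BSA, no fetal calf serum. Migration ran 2 h at 37 °C. Compounds dissolved in DMSO and added to both top and bottom compartments, final DMSO 1%.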

Data set [2] in a line: Antagonist activity at Interleukin-8 receptor in human PMNC assessed as inhibition of CXCL8-induced chemotaxis after 2 hrs by microtiter format trans-well migration assay. Particulars: read-out: ED50 (the source's name). Type of data set: functional. The essentials: as §1
Data set [3] has as its target C-C chemokine receptor type 2 (Homo sapiens) (UniProt P41597). The experiment in a line: Antagonist activity at CCR2 in human THP1 cells assessed as inhibition of CCL2-induced chemotaxis at 1000 nM after 2 hrs by microtiter format trans-well migration assay. Type of data set: functional, cell-based. As to conditions: THP-1. A digest of the protocol:
as §1

Data set [4] has the same target. Description: Antagonist activity at CCR2 in human THP1 cells assessed as inhibition of CCL2-induced chemotaxis at 10 nM after 2 hrs by microtiter format trans-well migration assay. In kind it is functional, cell-based. As to conditions: THP-1. A digest of the protocol: as §1
The target is the same in data set [5]. Description: Antagonist activity at CCR2 in human THP1 cells assessed as inhibition of CCL2-induced chemotaxis at 0.1 nM after 2 hrs by microtiter format trans-well migration assay. Type of data set: functional, cell-based. As to conditions: THP-1. The essentials:
as §1

For data set [6], the target named is T1, C-C chemokine receptor type 1 (Homo sapiens) (UniProt P32246).
T1 sequence (whole entry): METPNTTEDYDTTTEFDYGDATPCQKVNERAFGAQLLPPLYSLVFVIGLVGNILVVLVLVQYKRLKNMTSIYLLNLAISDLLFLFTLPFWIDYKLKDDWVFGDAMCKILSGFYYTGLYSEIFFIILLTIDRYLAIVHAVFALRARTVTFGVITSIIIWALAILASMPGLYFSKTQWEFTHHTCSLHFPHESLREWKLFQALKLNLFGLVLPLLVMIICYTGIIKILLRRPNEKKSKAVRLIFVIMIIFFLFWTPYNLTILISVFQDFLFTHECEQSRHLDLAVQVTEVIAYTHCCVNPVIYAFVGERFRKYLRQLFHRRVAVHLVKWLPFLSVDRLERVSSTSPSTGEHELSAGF
Description: Antagonist activity at CCR1 in human THP1 cells assessed as inhibition of CCL3-induced chemotaxis at 0.1 nM after 2 hrs by microtiter format trans-well migration assay. Type of data set: functional, cell-based. Particulars: THP-1. The essentials: as §1

The target of data set [7] is T1, C-C chemokine receptor type 1 (Homo sapiens). Description: Antagonist activity at CCR1 in human THP1 cells assessed as inhibition of CCL3-induced chemotaxis at 0.01 nM after 2 hrs by microtiter format trans-well migration assay. Type of data set: functional, cell-based. Particulars: THP-1. A digest of the protocol:
as §1

In data set [8] the target is C-C chemokine receptor type 5 (Homo sapiens) (UniProt P51681). Description: Antagonist activity at CCR5 in human THP1 cells assessed as inhibition of CCL5-induced chemotaxis at 100 nM after 2 hrs by microtiter format trans-well migration assay. In kind it is functional, cell-based. As to conditions: THP-1. The essentials:
as §1

The target is the same in data set [9]. Description: Antagonist activity at CCR5 in human THP1 cells assessed as inhibition of CCL5-induced chemotaxis at 10 nM after 2 hrs by microtiter format trans-well migration assay. In kind it is functional, cell-based. As to conditions: THP-1. The essentials: as §1
The target in data set [10] is C-X-C chemokine receptor type 4 (Homo sapiens) (UniProt P61073). Description: Antagonist activity at CXCR4 in human THP1 cells assessed as inhibition of CXCL12-induced chemotaxis at 10 nM after 2 hrs by microtiter format trans-well migration assay. Type of data set: functional, cell-based. As to conditions: THP-1. A digest of the protocol: as §1
Data set [11] deals with T2, C5a anaphylatoxin chemotactic receptor 1 (Homo sapiens) (UniProt P21730).
T2 sequence (whole entry): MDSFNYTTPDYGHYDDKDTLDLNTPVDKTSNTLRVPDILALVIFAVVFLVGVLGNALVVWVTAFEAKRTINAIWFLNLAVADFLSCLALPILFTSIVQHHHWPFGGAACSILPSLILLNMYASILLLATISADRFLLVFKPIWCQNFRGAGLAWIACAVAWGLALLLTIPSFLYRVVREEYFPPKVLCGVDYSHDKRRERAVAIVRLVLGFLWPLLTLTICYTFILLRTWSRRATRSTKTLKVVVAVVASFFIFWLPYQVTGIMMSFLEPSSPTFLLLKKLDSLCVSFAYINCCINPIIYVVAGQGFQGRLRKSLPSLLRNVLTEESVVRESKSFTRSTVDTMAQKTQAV
The experiment in a line: Antagonist activity at C5a receptor in human PMNC assessed as inhibition of C5a-induced chemotaxis at 1000 nM after 2 hrs by microtiter format trans-well migration assay. Type of data set: functional. The essentials:
as §1

Data set [12] concerns the target T2, C5a anaphylatoxin chemotactic receptor 1 (Homo sapiens). Description: Antagonist activity at C5a receptor in human PMNC assessed as inhibition of C5a-induced chemotaxis at 100 nM after 2 hrs by microtiter format trans-well migration assay. In kind it is functional. A digest of the protocol: as §1
The target of data set [13] is C-X-C chemokine receptor type 4 (Homo sapiens) (UniProt P61073). The experiment in a line: Antagonist activity at CXCR4 in human THP1 cells assessed as inhibition of CXCL12-induced chemotaxis at 0.01 nM after 2 hrs by microtiter format trans-well migration assay. In kind it is functional, cell-based. Particulars: THP-1. The essentials: as §1
Data set [14] is described as follows: Antagonist activity at Interleukin-8 receptor in human PMNC assessed as inhibition of CXCL8-induced chemotaxis at 100 nM after 2 hrs by microtiter format trans-well migration assay. Type of data set: functional. A digest of the protocol: as §1
Data set [15] has as its system THP-1. The experiment in a line: Endogenous chemoattractant activity at human THP1 cells assessed as cell migration at 1 uM after 2 hrs by microtiter format trans-well migration assay. In kind it is functional.
Data set [16] has as its system THP-1. The experiment in a line: Endogenous chemoattractant activity at human THP1 cells assessed as cell migration at 1 nM after 2 hrs by microtiter format trans-well migration assay. In kind it is functional.
The subject of data set [17] is Mus musculus. Description: Antiinflammatory activity in mouse assessed as inhibition of LPS-induced TNFalpha upregulation at 0.0075 ug, sc measured 2 hrs after LPS challenge. Type of data set: functional. The essentials:
(§2)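 Murine sublethal endotoxemia: LPS given intraperitoneally, with serum TNF-α measured 2 h after the LPS injection as the end point. Compound was given subcutaneously or orally. Vehicle was 0.6% DMSO and 1% carboxymethylcellulose (final concentrations) in sterile water. Effect is reported as % relative to control.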

Data set [18] relates to Mus musculus. Description: Antiinflammatory activity in mouse assessed as inhibition of LPS-induced TNFalpha upregulation at 0.075 ug, sc measured 2 hrs after LPS challenge. In kind it is functional. A digest of the protocol: as §2
Data set [19] concerns Mus musculus. The experiment in a line: Antiinflammatory activity in mouse assessed as inhibition of LPS-induced TNFalpha upregulation at 0.025 mg, sc measured 2 hrs after LPS challenge. Type of data set: functional. The essentials:
as §2

Data set [20] is described as follows: Fractional bioavailability in Sprague-Dawley rat at 3 mg/kg, po administered as single dose. Type of data set: ADME, organism-based. As to conditions: in vivo. The essentials:
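Male Sprague-Dawley rats, three per compound, receive a single oral dose by gavage in 1% carboxymethylcellulose in 0.9% saline, with food and water ad libitum. Plasma is sampled from 5 to 480 min and drug is quantified by positive-mode LC/MS/MS after acetonitrile/formic acid extraction. The lower limit of quantitation is about 2 ng/mL. Exposure is AUC(0→t) by the linear/log trapezoidal rule, and F is oral fractional bioavailability.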

Data set [21] in a line: AUC (0 to t) in Sprague-Dawley rat at 3 mg/kg, po administered as single dose. Type of data set: ADME, organism-based. Further details: dose 3 mg/kg, route oral. As to conditions: plasma. A digest of the protocol:
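Male Sprague-Dawley rats, three per compound per route, single dose. IV vehicle 5% DMSO in 0.9% saline; oral gavage vehicle 1% carboxymethylcellulose in 0.9% saline; fed ad libitum. Plasma taken 5–480 min post-dose, extracted with 0.1% formic acid in acetonitrile, quantified by LC/MS/MS (positive mode). AUC(0–t) by linear/log trapezoidal rule; IV curve back-extrapolated assuming initial volume 0.26 L/kg.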

C-C chemokine receptor type 2 (Homo sapiens), sequence (P41597 whole entry, looked up): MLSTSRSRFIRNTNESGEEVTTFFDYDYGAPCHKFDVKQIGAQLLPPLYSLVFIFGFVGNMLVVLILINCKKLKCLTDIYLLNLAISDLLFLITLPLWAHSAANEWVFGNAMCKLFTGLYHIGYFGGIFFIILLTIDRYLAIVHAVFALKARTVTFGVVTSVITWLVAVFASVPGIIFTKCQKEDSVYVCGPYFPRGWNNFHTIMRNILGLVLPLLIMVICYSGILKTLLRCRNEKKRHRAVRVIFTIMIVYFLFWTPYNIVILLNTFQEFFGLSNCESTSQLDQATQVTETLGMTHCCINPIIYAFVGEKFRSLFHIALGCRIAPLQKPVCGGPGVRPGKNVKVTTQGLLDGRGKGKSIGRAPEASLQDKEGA
C-C chemokine receptor type 5 (Homo sapiens), sequence (P51681 whole entry, looked up): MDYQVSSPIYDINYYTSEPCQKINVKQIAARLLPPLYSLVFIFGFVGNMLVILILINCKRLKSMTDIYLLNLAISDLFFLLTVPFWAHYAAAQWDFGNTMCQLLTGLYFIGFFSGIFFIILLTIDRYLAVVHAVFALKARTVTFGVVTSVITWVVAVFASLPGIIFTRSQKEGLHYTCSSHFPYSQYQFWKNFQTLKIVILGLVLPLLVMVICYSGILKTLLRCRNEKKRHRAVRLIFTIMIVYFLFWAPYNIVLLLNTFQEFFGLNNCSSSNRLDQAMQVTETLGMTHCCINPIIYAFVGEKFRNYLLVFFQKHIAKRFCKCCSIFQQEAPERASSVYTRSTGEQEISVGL
C-X-C chemokine receptor type 4 (Homo sapiens), sequence (P61073 whole entry): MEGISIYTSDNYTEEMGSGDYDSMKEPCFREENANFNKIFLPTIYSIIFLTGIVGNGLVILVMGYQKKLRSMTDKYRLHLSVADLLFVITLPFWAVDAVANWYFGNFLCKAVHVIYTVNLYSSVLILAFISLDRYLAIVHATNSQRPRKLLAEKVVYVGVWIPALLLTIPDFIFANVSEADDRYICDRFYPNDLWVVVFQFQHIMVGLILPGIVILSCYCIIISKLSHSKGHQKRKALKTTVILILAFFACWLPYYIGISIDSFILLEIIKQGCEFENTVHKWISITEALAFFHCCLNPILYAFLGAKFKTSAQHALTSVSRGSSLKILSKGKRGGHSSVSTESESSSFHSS

`CCCCCCCCCCC(C)(C)C(=O)N[C@H]1CCCCNC1=O`: the ED50 in [1] was found to be 0.09 nM. Besides, in [2], the EC50 was determined as 0.3 nM. Besides, the inhibition in data set [3] was 97%; in data set [4] it was 96%; in data set [5] it was 53.5%; in [6] it was 43%; in [7], 21%; in data set [8] it was 92.5%. Moreover, the inhibition worked out at 102% in data set [9]; 107% in data set [10]; 26% in data set [11]; 16% in data set [12]; 15.5% in data set [13]. The inhibition at 0.1 µM in [14] worked out at 128%. Moreover, the values for the Activity in the data set with THP-1 [15] and in the data set with THP-1 [16] were 4626% and 4335%, respectively. The “inhibition (INH)” value with Mus musculus [17] was determined as 54%; with Mus musculus [18] it was 65%; with Mus musculus [19] it was 64%. In addition, the bioavailability in data set [20] worked out at 16%. The compound also gave an AUC(0-t) in [21] of 183 ng·h/mL.
